Source: PubChem BioAssay (several laboratories)
RAM inhibit = yeast RAM network inhibition; 190,000 compounds, 1.8% hits; S. cerevisiae dse1pr::URA3 reporter, 5-FOA growth OD615, 2 d; analog-sensitive cbk1-as2 kinase mutant strain; inhibition, % at 50 µM;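 active = inhibition above a set limit, 3 SD over mean compound inhibition, cut at about 8.4% in these data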;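 note: 0% = DMSO-only wells with no growth and 100% = 10 µM 1-NA-PP1 full growth; inhibition rescues growth on 5-FOA so higher OD means more RAM inhibition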
Measles CPE = protection of cells from measles virus; Measles virus-infected cells, CPE protection, absorbance; protection (pct of control), % at 4 µM; 140,000 compounds, 1.5% hits; AID 841; in the data active = protection mostly above about 24%, no sharp cut-off; inactive = mostly below about 26%
Phagocyt inh = blocks phagocytosis by macrophages | J774A.1 macrophage IgG-bead phagocytosis, imaging | inhibition, % at 5 µM | 110,000 compounds, 0.07% hits;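 active = inhibition above the mean of the plate negative controls plus 5 SD, cut at about 13% in these data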;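 note: phagocytic index as fraction of beads internalized from green versus red external bead signal; plate controls were DMSO negative control for no effect and cytochalasin-D positive control for full effect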
Yeast growth inh = reduces growth of yeast BB579 in restrictive medium | S. cerevisiae BB579 growth, OD615, 48 h | inhibition, % at 10 µM | 140,000 compounds, 0.51% hits | AID 804;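 active = inhibition above a set limit, 3 SD over the mean compound inhibition, cut at about 44% in these data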
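Test system: DeaD yeast strain BB579 / Buffer or medium: restrictive glucose-based CSMM-D medium / Doses: single 10 µM dose / Schedule: 4 h cell preincubation, 48 h compound exposure, 30 °C humidified / Technique: culture absorbance at 615 nm / Controls: amphotericin B positive control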
Yeast life ext = extends the lifespan of yeast. S. cerevisiae growth with nicotinamide, OD615; deaD strain in restrictive glucose medium. inhibition of the nicotinamide effect, % at 10 µM. 130,000 compounds, 0.68% hits. AID 775;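 active = inhibition above a set limit, placed 3 SD over the median of all compounds, cut at about 26% in these data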;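 note: 0% = nicotinamide-treated wells and 100% = cells grown without nicotinamide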
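Assay system: engineered S. cerevisiae DeaD replicative-lifespan strain, galactose-grown log-phase cells; medium: restrictive CSMM-D dextrose medium; also added: nicotinamide, 1.5 mM, co-present with compound; schedule: 48 h compound exposure at 30 °C, humidified; detection: absorbance at 615 nm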
* marks the source's active call; other numbers are inactive results; · = not tested or not shown. An excerpt weighted towards active compounds, which were near 3.6% of everything screened.

SMILES	RAM inhibit	Measles CPE	Phagocyt inh	Yeast growth inh	Yeast life ext
CSc1ccccc1NC(=O)c1cc2ncc(Br)cn2n1	6.3	·	·	·	·
O=C(NNC(=O)C12CC3CC(CC(C3)C1)C2)[C@@H]1C[C@H]1c1ccccc1	1.1	·	·	·	·
Cc1ccc(N/N=C/c2cccnc2)cc1	-0.4	4.9	-4.2	92.1*	-7.7
Cc1cc(C)c(S(=O)(=O)c2ccccc2)c(OC(=O)c2ccc(Cl)cc2Cl)n1	0.4	21.3	-1.0	-51.6	51.5*
O=C(CCC(=O)c1cccs1)NCc1ccc(Cl)cc1	0.5	10.6	·	0.4	-7.3
CC(C)(C)c1cnnn1-c1cccc([N+](=O)[O-])c1	1.7	·	·	·	·
COC(=O)c1sc(-c2ccccc2)cc1NC(=O)c1ccccc1	4.3	·	-11.9	-14.1	0.0
COc1ccc(Cl)cc1C(=O)NNC(=O)c1cccc(S(=O)(=O)N(C)C)c1	1.9	72.9*	-2.5	-11.5	8.7
Nc1c(S(=O)(=O)c2cccs2)c2nc3ccccc3nc2n1Cc1cccs1	9.1*	4.6	0.3	-53.8	-6.5
CCC(C)(C(=O)NC1CCCC1)N(C(=O)Cc1cccs1)c1c(C)n(C)n(-c2ccccc2)c1=O (stereo not given)	0.8	·	·	·	·
COc1cc(/C=N/N(C)c2ccccc2)cc(Cl)c1O	-1.6	3.6	-2.6	99.7*	-13.1
CCOc1cccc(CNCCSc2nnnn2C)c1	0.4	·	·	·	·
Cn1c(N)c(C(=O)c2ccc(F)cc2F)c(=O)n(C)c1=O	0.5	16.9	-0.6	-19.6	40.4*
Cc1c(-c2ccc(F)cc2)[n+](=O)c2c(n1[O-])CCCCC2	1.5	3.0	-3.0	-4.8	4.6
CSc1cccc(NC(=O)/C=C/c2cccc(Cl)c2)c1	9.1*	5.8	0.2	-47.8	-4.1
COc1ccc(NC(=O)CCn2nnc(-c3ccc(C)cc3)n2)cc1OC	5.4	55.2*	·	-30.3	·
CCOc1ccc(NC(=O)CC2SC(=O)N(c3ccccc3)C2=O)cc1 (stereo not given)	4.7	·	·	·	·
COc1ccc(C(=O)Nc2n[nH]c(-c3ccncc3)n2)cc1	0.8	4.0	1.0	-48.7	-22.2
Cc1cc(C)nc(NS(=O)(=O)c2ccc(N/C=C/C(=O)c3ccc(Cl)c(Cl)c3)cc2)n1	4.3	44.5*	-3.2	-8.7	2.0
CCOC(=O)c1ccc(-c2ccc(C3Nc4ccccc4C(=O)N3O)o2)cc1 (stereo not given)	-0.5	5.5	-4.3	25.6	2.3
CC1CCCN(CC(=O)Nc2cccc([N+](=O)[O-])c2)C1 (stereo not given)	1.4	31.6*	·	-5.9	5.7
Nc1ccc2c(c1)nc(Cc1ccccc1)n2CCO	0.6	·	·	·	·
O=C(CNCc1ccccc1)Nc1ccc(F)cc1	2.0	·	·	·	·
CC(=O)NC(Cc1ccccc1)C(=O)OCC(=O)c1ccccc1 (stereo not given)	0.7	6.1	-3.6	-8.1	0.2
CCOC(=O)c1c(C)[nH]c(C)c1C(=O)COc1ncnc2cc([N+](=O)[O-])ccc12	-0.8	·	·	·	·
SMILES	RAM inhibit	Measles CPE	Phagocyt inh	Yeast growth inh	Yeast life ext
N/C(=N\S(=O)(=O)c1cccs1)c1ccccc1	0.2	17.2	1.0	-75.3	-14.2
CCCCNC(=O)c1nc2ncc(Br)cn2n1	1.2	7.2	192.6*	-18.4	-12.4
O=C(COc1ccc(C(=O)c2ccccc2)cc1)NCC(=O)Nc1ccccc1Br	3.0	38.9	-2.7	-9.8	-5.2
Cc1ccc(CN(Cc2ccco2)S(=O)(=O)c2ccc(S(=O)(=O)NCC3CCCO3)cc2)cc1 (stereo not given)	9.3*	43.3	1.1	-49.5	6.3
Cc1ccc(C(C(=O)Nc2ccc(C(C)C)cc2)N(C)C(=O)c2ccc(=O)[nH]c2)cc1 (stereo not given)	3.7	·	·	·	·
Cc1scc(C(=O)NNC(=S)NC(C)c2ccccc2)c1C (stereo not given)	0.9	16.7	-2.0	-35.0	0.2
O=C1c2ccccc2C(=O)N1CC1c2ccccc2CCN1C(=O)C1CCCCC1 (stereo not given)	0.3	8.9	0.0	-38.4	0.2
O=C(Nc1ccc(Cn2cccn2)cc1)c1ccc(COc2cccc(Br)c2)cc1	9.9*	4.1	-0.8	-73.8	-10.5
COc1cc(C=C(C(C)=O)C(C)=O)ccc1O	0.5	12.0	·	-6.0	2.3
O=C1ON=C(c2ccccc2)/C1=C/c1ccc(-c2ccccc2[N+](=O)[O-])o1	5.3	5.8	-4.1	22.2	42.4*
